In brackets after ≈: the same amount, converted by molar mass.
Legend:
Assay type in all cases: functional
Oryctolagus cuniculus [1] = species on record: Oryctolagus cuniculus; assay: Antiviral activity against McIntyre strain of herpes simplex virus-1 in primary rabbit kidney cell cultures
In short: (§1)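 Confluent cell monolayers in microtiter trays infected with 100 CCID50 of virus (1 CCID50 = dose infecting 50% of cultures); after 1 h adsorption, residual virus removed and cultures incubated with varying compound concentrations. Cytopathogenicity scored once complete in untreated infected controls; value is concentration reducing virus-induced cytopathogenicity by 50%, averaged over three to four separate experiments.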

Oryctolagus cuniculus [2] = species on record: Oryctolagus cuniculus; assay: Antiviral activity against F strain of herpes simplex virus-1 in primary rabbit kidney cell cultures; in short: as §1
Oryctolagus cuniculus [3] = species on record: Oryctolagus cuniculus; assay: Antiviral activity against G strain of herpes simplex virus-2 in primary rabbit kidney cell cultures; in short: as §1
Oryctolagus cuniculus [4] = species on record: Oryctolagus cuniculus; assay: Antiviral activity against KOS strain of herpes simplex virus-1 in primary rabbit kidney cell cultures; in short: as §1
Oryctolagus cuniculus [5] = species on record: Oryctolagus cuniculus; assay: Antiviral activity against Vaccinia virus in primary rabbit kidney cell cultures; in short: as §1
Oryctolagus cuniculus [6] = species on record: Oryctolagus cuniculus; assay: Antiviral activity against Vesicular stomatitis virus in primary rabbit kidney cell cultures; in short: as §1
Oryctolagus cuniculus [7] = species on record: Oryctolagus cuniculus; assay: Antiviral activity against B2006 strain of thymidine kinase deficient (TK-) herpes simplex virus-1 in primary rabbit kidney cell cultures; in short: as §1
Oryctolagus cuniculus [8] = species on record: Oryctolagus cuniculus; assay: Antiviral activity against 196 strain of herpes simplex virus-2 in primary rabbit kidney cell cultures; in short: as §1
Oryctolagus cuniculus [9] = species on record: Oryctolagus cuniculus; assay: Minimum cytotoxic concentration required to cause a microscopically detectable alteration of rabbit kidney cell morphology
In short: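 Cell cultures exposed to varying compound concentrations; value is concentration required to cause microscopically detectable alteration of cell morphology.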

Oryctolagus cuniculus [10] = species on record: Oryctolagus cuniculus; assay: Antiviral activity against VMW 1837 strain of thymidine kinase deficient (TK-) herpes simplex virus-1 in primary rabbit kidney cell cultures; in short: as §1
Oryctolagus cuniculus [11] = species on record: Oryctolagus cuniculus; assay: Antiviral activity against Lyons strain of herpes simplex virus-2 in primary rabbit kidney cell cultures; in short: as §1
[12] = Oryctolagus cuniculus, read-out: MIC

| SMILES | MIC (Oryctolagus cuniculus [1]) [µg/mL] | MIC (Oryctolagus cuniculus [2]) [µg/mL] | MIC (Oryctolagus cuniculus [3]) [µg/mL] | MIC (Oryctolagus cuniculus [4]) [µg/mL] | MIC (Oryctolagus cuniculus [5]) [µg/mL] | MIC (Oryctolagus cuniculus [6]) [µg/mL] | MIC (Oryctolagus cuniculus [7]) [µg/mL] | MIC (Oryctolagus cuniculus [8]) [µg/mL] | MCC (Oryctolagus cuniculus [9]) [µg/mL] | MIC (Oryctolagus cuniculus [10]) [µg/mL] | MIC (Oryctolagus cuniculus [11]) [µg/mL] | MIC (Oryctolagus cuniculus [1]; [12]) [µg/mL] | MIC (Oryctolagus cuniculus [2]; [12]) [µg/mL] | MIC (Oryctolagus cuniculus [3]; [12]) [µg/mL] | MIC (Oryctolagus cuniculus [4]; [12]) [µg/mL] | MIC (Oryctolagus cuniculus [5]; [12]) [µg/mL] |
| --- | --- | --- | --- | --- | --- | --- | --- | --- | --- | --- | --- | --- | --- | --- | --- | --- |
| O=c1[nH]c(=O)n([C@@H]2C[C@H](CO)[C@@H](O)C2)cc1I (racemic) | 0.1 (≈ 0.284 µM) | 0.1 (≈ 0.284 µM) | 20 (≈ 56.8 µM) | 0.1 (≈ 0.284 µM) | 150 (≈ 426 µM) | – | – | – | – | – | – | – | – | – | – | – |
| O=c1[nH]c(=O)n([C@@H]2C[C@H](CO)[C@@H](O)C2)cc1I (stereo in doubt; (+)) | 0.2 (≈ 0.568 µM) | 0.07 (≈ 0.199 µM) | 10 (≈ 28.4 µM) | 0.07 (≈ 0.199 µM) | 40 (≈ 114 µM) | > 400 | > 400 | > 400 | > 400 | > 400 | > 400 | – | – | – | – | – |
| O=c1[nH]c(=O)n([C@@H]2C[C@H](CO)[C@@H](O)C2)cc1I (stereo in doubt; (-)) | 20 (≈ 56.8 µM) | 7 (≈ 19.9 µM) | 70 (≈ 199 µM) | 1 (≈ 2.84 µM) | >400 | – | – | – | – | – | – | – | – | – | – | – |
| O=c1[nH]c(=O)n([C@H]2C[C@H](O)[C@@H](CO)O2)cc1/C=C/Br [BRIVUDINE] | – | – | – | – | – | > 400 | 150 (≈ 450 µM) | 70 (≈ 210 µM) | > 400 | > 400 | 7 (≈ 21 µM) | 0.025 (≈ 0.075 µM) | 0.02 (≈ 0.06 µM) | 2 (≈ 6 µM) | 0.01 (≈ 0.03 µM) | 15 (≈ 45 µM) |
| O=c1[nH]c(=O)n([C@H]2C[C@H](O)[C@@H](CO)O2)cc1I [IDOXURIDINE] | – | – | – | – | – | > 400 | > 400 | 2 (≈ 5.65 µM) | > 400 | > 400 | 1 (≈ 2.82 µM) | 0.1 (≈ 0.282 µM) | 0.07 (≈ 0.198 µM) | 0.4 (≈ 1.13 µM) | 0.1 (≈ 0.282 µM) | 0.2 (≈ 0.565 µM) |

Reference: ChEMBL document CHEMBL1124559, “Synthesis and antiviral activity of the enantiomeric forms of carba-5-iodo-2'-deoxyuridine and carba-(E)-5-(2-bromovinyl)-2'-deoxyuridine” (1989)
